Experiment: Toxicity liver stage against HepG2, at 10uM
Assay type: cell-based
Design: test concentration 10 uM, cell line HepG2-A16-CD81EGFP
Details: human, HepG2-A16-CD81EGFP cells; read-out: INHIBITION
How it was run: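 Uninfected HepG2-A16-CD81EGFP cells, 3 × 10^3 per well, 1536-well, plated on prespotted compound at 10 μM final, parasite-free screening media added to match infected plates; puromycin 10 μM positive, DMSO 0.5% negative; run in parallel with 48 h PbLuc assay at 37 °C, 5% CO2; viability by CellTiter-Glo luminescence, normalized to controls.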

| Structure (SMILES) | cytotoxicity at 10 µM [%] |
| --- | --- |
| O=C(c1cc(Cl)c2c(c1)OCCCO2)N(CC1CCOC1)C1CC1 (stereo not drawn) | -4.09 |
| CC(C)n1cc(C(=O)NCCN(C)C)c2n[nH]c(=O)c-2c1 | 9.06 |
| CCCn1nc(C(=O)NCCc2nnc3n2CCC3)ccc1=O | 3.38 |
| CC1CCN(CC(O)CNc2ccccn2)CC1 (stereo not drawn) | 11.4 |
| CC(NC(=O)CCN1CCOC1=O)(c1ccccc1)c1ccccc1 | -10 |
| COCCN(C)C(C(=O)O)c1ccc(C)c(C)c1 (stereo not drawn) | -9.47 |
| CN(C)C(C)(C)CNCc1cn(C)nc1-c1cccnc1 | 11.8 |
| O=C(NCC(O)(c1cccs1)C1CC1)NC1CCCCC1 (stereo not drawn) | -2.25 |
| O=C(c1ccc(F)c(Br)c1)N1CCCN2CCCC2C1 (stereo not drawn) | -0.746 |
| Cc1ccccc1OCCC(=O)N1CCC(c2nncn2C)CC1 | -13.3 |
| CC(=O)NC1CCN(c2cc(C3CCNCC3)ccn2)CC1 | 2.93 |
| Cc1nc(C(C)(C)NCc2nnc(C(C)C)o2)sc1C | 6.35 |
| CCc1cnc(CN(C(C)=O)C2CCN(CCc3cccs3)C2)o1 (stereo not drawn) | -6.78 |
| CC(C)c1nc2c(n1C)CCN(CC(=O)Nc1ccncc1)C2 | 0.698 |
| O=C(c1cncs1)N1CCOC(c2cc(CCO)[nH]n2)C1 (stereo not drawn) | -0.49 |
| COC(=O)CC(NC(=O)CCn1cccn1)c1ccc(C)cc1 (stereo not drawn) | 3.28 |
| COc1cc(C(=O)N2C[C@@H]3CC[C@H]2CN(Cc2cscn2)C3)ccn1 | 3.2 |
| Cn1ccnc1C(=O)N1CCOC(Cc2ccc(Cl)cc2)C1 (stereo not drawn) | 9.23 |
| CCc1nc(C2CCCN2CCn2cncn2)no1 (stereo not drawn) | -8.13 |
| NC(=O)C1CN(C(=O)Nc2cc(Cl)cc(Cl)c2)CCO1 (stereo not drawn) | 55.1 |
| Cc1n[nH]cc1CNc1ccc2c(c1)CN(C(=O)OC(C)(C)C)CC2 | 14.9 |
| CNc1cccc(C2CCCN(C(=O)c3coc(C)n3)C2)n1 (stereo not drawn) | -11.7 |
| Cc1ccc(OCCNC(=O)C(C)n2cncn2)cc1 (stereo not drawn) | -3.53 |

| Structure (SMILES) | cytotoxicity at 10 µM [%] |
| --- | --- |
| O=S1(=O)CCC(N(Cc2nc(-c3ccccn3)no2)Cc2cccs2)C1 (stereo not drawn) | -4.54 |
| NC(=O)c1ccc(S(=O)(=O)NC2CCN(Cc3ccccc3)C2=O)cc1 (stereo not drawn) | -9.96 |
| Cc1cnn(C2CN(CC(O)Cn3cccn3)C2)c1 (stereo not drawn) | 9.12 |
| CC1(C)Cc2ccccc2-c2nc(NCCCO)[nH]c(=O)c21 | 3.57 |
| O=C(NCCN1CCNC1=O)c1cnc(-c2cccnc2)nc1 | -0.885 |
| O=S(=O)(NCC1CCN(c2ccccn2)CC1)c1ccccc1F | -0.549 |
| O=C(NCCCNC(=O)c1cccc(O)c1)NCc1ccccc1F | -6.42 |
| CCc1ncc(C(=O)N2CC(Oc3ccccc3Cl)C2)cn1 | 45.7 |
| Fc1cnc(N2CCO[C@H]3CN(CC4CCCC4)C[C@H]32)nc1 | -9.39 |
| CCc1nccn1CCC(=O)N1CC[C@H](CO)[C@H](O)C1 | -1.2 |
| CCc1n[nH]c(C2CN(C(=O)c3cncnc3CC)CCO2)n1 (stereo not drawn) | -5.65 |
| Fc1cccc(Cl)c1Cn1ncnc1CSCCN1CCCC1 | -0.454 |
| CCC(=O)N1CC[C@H](O)[C@@H]1Cc1ccccc1 | 0.081 |
| CNC(=O)CN1CCOC(c2ccccc2C(F)(F)F)C1 (stereo not drawn) | 0.71 |
| CCOc1ccccc1Nc1nc2c(C)nn(C)c2c(=O)n1C | -7.53 |
| CCn1cc(-n2cc3nc(N(C)C)[nH]cc-3c2=O)cn1 | 10.2 |
| Cc1nn(C)c(C)c1C1COCCN1C(=O)CSC(C)(C)C (stereo not drawn) | 4.22 |
| CC(C)NC(=O)C1CCc2nnc(CNC(=O)C3CC3)n21 (stereo not drawn) | 4.9 |
| Cc1c(CN2Cc3nccn3CC2c2ccccc2)cnn1C (stereo not drawn) | -1.13 |
| O=C(c1ccc2cccnc2n1)N(Cc1ccsc1)CC1CCCO1 (stereo not drawn) | -15.1 |
| O=C(NCC1CCOC1)c1ccc(OCC(F)(F)F)nc1 (stereo not drawn) | -5.64 |
| CC(C)NC(=O)C1(Cc2ccccc2-c2cccs2)CCNC1 (stereo not drawn) | -42 |
| C=C(C)CN1CCC(NC(=O)NCCc2ccccc2OC)CC1 | 14.2 |

| Structure (SMILES) | cytotoxicity at 10 µM [%] |
| --- | --- |
| O=C(N1CCCO1)[C@@]12CCO[C@@H]1CCN(C1CCCCC1)C2 | -5.23 |
| NC(=O)C1CCN(C(=O)NCc2cccnc2OCC(F)(F)F)C1 (stereo not drawn) | -11.2 |
| Cc1cccc(NC2CCN(C(=O)Nc3cc(F)cc(F)c3)CC2)n1 | -0.961 |
| Cc1noc(C)c1C(=O)NCc1ccnc(OCC(F)(F)F)c1 | -0.421 |
| CN(CC(=O)Nc1ccc(Br)cn1)C(=O)C(C)(C)C | -11.9 |
| Cc1nn(C)cc1-c1cc(C(=O)NCC(C)(C)c2ccc(F)cc2)n[nH]1 | -1.29 |
| Cc1ccc(NC(=O)CS(=O)(=O)NC2CCC(C)CC2)nc1 (stereo not drawn) | -9.24 |
| O=C(O)Cc1cccc(-n2ccnc2-c2ccc(F)c(Cl)c2)c1 | 2.17 |
| CCn1nc(C)c2nc(C(C)C)nc(NC)c21 | 7.19 |
| CCc1nc(CN(C)C(=O)c2cc(NC(C)=O)ccc2Cl)no1 | -1.71 |
| CN1CCOC(CNCc2cccc(OCC(F)(F)F)c2)C1 (stereo not drawn) | -6.44 |
| CS(=O)(=O)N1CC[C@]2(C[C@H](Oc3ccccn3)CO2)C1 | -116 |
| Cc1cc(C)c(CNC(=O)N2CCCC2C(N)=O)c(=O)[nH]1 (stereo not drawn) | -0.241 |
| Cc1cnc(N2CCN3C[C@H](OCc4ccccn4)C[C@H]3C2)nc1 | -1.68 |
| Cc1nc(C2CCN(C(C)C)CC2)sc1Br | -3.02 |
| O=C(c1ccnnc1)N1C[C@@H]2COC[C@]2(COCC2CC2)C1 | -73.2 |
| Cc1noc(C)c1CN1C[C@H](C)[C@]2(CCN(Cc3cccnc3)C2=O)C1 | 4.59 |
| O=C(CSc1nnc(N2CCOCC2)s1)NCc1cccs1 | 1.66 |
| O=C1COc2cccc(OCc3ccccn3)c2N1 | 2.2 |
| O=C(NCCN1CCOCC1)c1ccn(COc2ccc(F)cc2)n1 | 6.17 |
| Cc1cc(C(=O)N2CC(=O)Nc3cnccc32)c(Cl)cc1F | 3.07 |
| CN(C)CCNC(=O)c1sc2ccccc2c1C1CCC(CN)CC1 (stereo not drawn) | -15.3 |
| N#Cc1ccc(C(=O)N2CC[C@H]3[C@H]2CCN3CC2CC2)cc1 | -9.87 |

| Structure (SMILES) | cytotoxicity at 10 µM [%] |
| --- | --- |
| O=C(CCNc1ncccn1)NCCOc1ccc2c(c1)CCC2 | -4.54 |
| CN(CCc1noc(C2CC2)n1)C(=O)CCc1cc2n(n1)CCCNC2 | -0.645 |
| CC1(c2ccccc2)CCC(=O)N(CCN2CCOCC2)C1 (stereo not drawn) | -8.65 |
| O=C(NC1CCC1)C1=NOC2(CCN(Cc3ccc(F)cc3)C2)C1 (stereo not drawn) | -67.7 |
| CC(=O)N1CCc2[nH]cnc2C12CCN(CC1CCOC1)CC2 (stereo not drawn) | -8.46 |
| CN(C)CCn1c(=O)n(C)c(=O)c2ccccc21 | -1.48 |
| O=C(c1ccncc1)N1CCN(Cc2cccnc2)c2ncccc2C1 | -1.16 |
| CC(=O)N1CCCC(C(=O)NCCc2csc(-c3ccncc3)n2)C1 (stereo not drawn) | 5.12 |
| COCc1nn(C(C)C)c2c1CCN(Cc1ccc(C)s1)C2 | -5.82 |
| CNC(=O)c1ccc(C(=O)N2CCCC(n3ccnc3C)C2)cn1 (stereo not drawn) | -0.248 |
| COc1cc(-c2cccc3c2OC(CN)C3)ccc1O (stereo not drawn) | -51.9 |
| CC/N=c1\nc(NCC)nc2n1C(O)(Nc1cc(C)ccc1C)CS2 (stereo not drawn) | 10.3 |
| COc1ccc(S(=O)(=O)N2C[C@@H]3CN(C)CCO[C@@H]3C2)cc1 | 1.82 |
| Cc1nc(CCCNC(=O)Nc2cc(F)cc(F)c2)n[nH]1 | -8.39 |
| CCc1ccccc1-c1cc(OC)nc(N)n1 | -3.3 |
| Cn1nc(Br)c2c(NCCN)ncnc21 | 20.2 |
| CC(C)N1C(=O)CN(CCCO)CC1(C)C | 2.04 |
| CC(C)(C)n1cc(C(=O)N2CCN(Cc3ccco3)CC2)cn1 | -7.36 |
| Cc1ccccc1C(C)CC(=O)N1CC[C@H](O)C1 (stereo partly drawn) | -49.7 |
| Cc1cccc(C(=O)N2CCCn3cnc(CN4CCCC4=O)c3C2)n1 | 15.7 |
| CN(C(=O)c1ccc2c(c1)nc(N1CC[C@H](O)C1)n2C)C1CCSCC1 | -13 |
| CN(C)c1nc2c(c(=O)[nH]1)CCN(C(=O)C1CCCO1)C2 (stereo not drawn) | -43.3 |
| O=C(c1cnc2c(cnn2C2CCCC2)c1)N1CCCSCC1 | -9.3 |

| Structure (SMILES) | cytotoxicity at 10 µM [%] |
| --- | --- |
| CCN(CC)CCN1CC[C@H]2OCC[C@@]2(C(=O)N2CCOCC2)C1 | 4.64 |
| O=C(CCCOCc1ccccc1)N1CCCC1c1ccccn1 (stereo not drawn) | -14.4 |
| Cc1ccsc1CCNC(=O)C1(Oc2cccnc2C)CCNCC1 | -2.37 |
| CO[C@H]1CCN(Cc2nccs2)C[C@@H]1Cc1ccccc1 | -71.9 |
| O=C(C1CCOCC1)N1C[C@H]2CNC[C@H]2C1 | -8.58 |
| N#Cc1c(C2CCOC2)cc(-c2ccc(N3CCCCC3)cc2)nc1N (stereo not drawn) | -8.78 |
| CCc1cnc(CN(C)C(C)C(=O)N2CCc3ccccc3C2)s1 (stereo not drawn) | 7.2 |
| O=C1O[C@@H]2CN(Cc3ccsc3)C[C@@H]2N1Cc1ccccn1 | 9.77 |
| COCc1noc(CNc2nc(C3CCCC3)nc3c2CCNCC3)n1 | 0.0228 |
| CCOc1ccccc1C(CC(=O)Nc1ccc(C)cn1)NC(C)=O (stereo not drawn) | -10.7 |
| Cc1cccc(Cc2nc3c([nH]2)CCCNC3=O)c1 | -12.9 |
| c1ccc(O[C@H]2COCCN(Cc3cccc4c3OCO4)C2)cc1 | 3.53 |
| CC(=O)N1CCc2nc(N3CCCC3)nc(C)c2C1 | -0.567 |
| OCc1cc(C2CCCN2c2ncccn2)n[nH]1 (stereo not drawn) | 8.32 |
| Cc1nc(NC(=O)CN2CCc3c(nc(C(C)C)n3C)C2)sc1C | -9.52 |
| Cc1cccc(N2CCN(CCCNC(=O)c3nccn3C)CC2)c1 | -0.679 |
| Cc1nc(C(=O)N2CCCC2c2noc(C3CC3)n2)c[nH]1 (stereo not drawn) | -7.06 |
| CCC1CN(CC(=O)N2CCN(C(C)=O)CC2)CCN1CCOC (stereo not drawn) | -7.58 |
| Cc1cnccc1NCCNC(=O)C1CCCN(Cc2ccco2)C1 (stereo not drawn) | -7.67 |
| Cc1ccc(N2CCCC3(COCCN(c4nccs4)C3)C2)nn1 (stereo not drawn) | -1.05 |
| CC[C@@H]1N(CC2CC2)CCC[C@]12CCC(=O)N2 | 15.4 |

From ChEMBL document CHEMBL4513216, “Probing the Open Global Health Chemical Diversity Library for Multistage-Active Starting Points for Next-Generation Antimalarials” (ACS Infect Dis, 2020)
